Bioassay records deposited in PubChem BioAssay by several laboratories.
STAT3 inh – reduces IL-6 driven STAT3 reporter signal. AID 862. actives 0.89% (n = 190,000). inhibition, % at 5.5 µM. U3A cells, IL-6 STAT3-luciferase reporter, luminescence; host cell line lacks STAT1;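 active means inhibition above the mean inhibition across all screened compounds plus 3 SD, cut at about 44% in these data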;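 further: 0% = DMSO only wells and 100% = 100 µM nifuroxazide control wells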
STAT1 inh – inhibitors of IFN-gamma induced STAT1 signaling. inhibition, % at 5.5 µM. actives 0.35% (n = 200,000). NIH 3T3 STAT1-luciferase reporter, luminescence;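 active means inhibition above a set limit, the mean inhibition across all tested compounds plus 3 SD, cut at about 34% in these data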;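 further: 0% = IFN-gamma with DMSO and 100% = IFN-gamma with 300 µM nifuroxazide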
STAT3 act-1 – increases IL-6 driven STAT3 reporter signal | actives 0.91% (n = 190,000) | U3A cells, IL-6 STAT3-luciferase reporter, luminescence; 100% = signal with IL-6 EC80 alone | AID 871 | activation (% of control), % at 5.6 µM;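 active means activation above the screen-wide mean of compound activation plus 3 SD, cut at about 130% in these data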;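 further: 0% = background luminescence of wells with medium and substrate only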
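Detection: reporter luminescence signal / Assay system: STAT1-lacking human U3A cells, STAT3 luciferase reporter / Incubation: compound pre-incubation 1 h before IL-6, then 6 h stimulation at 37 °C / Control set: IL-6-only high control / Read-out: % activation relative to IL-6 control / Probe or stimulus: Interleukin-6, 33 ng/mL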
STAT1 act-1 – STAT1 signaling activation. actives 2.6% (n = 200,000). NIH 3T3 STAT1-luciferase reporter, IFN-gamma, luminescence; 100% = IFN-gamma alone, no compound. AID 932. activation (% of control), % at 5.5 µM;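 active means activation above the screen-wide mean activation plus 3 SD, cut at about 130% in these data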;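 further: raw ratio to IFN-gamma control signal so 100% means no change and 0% no light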
FLuc act counter – firefly luciferase counter-screen for stimulation assays | activation factor at 10 µM | P08659 | AID 1027 | 200,000 tested, under 10 active | ATPlite luciferase biochemical, luminescence, 10 min; 0 = ATP-free wells, 1 = DMSO control;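 active means luciferase activation factor, scaled between plate controls, of at least 2 with compound at 10 µM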
Target sequence (P08659 whole entry, looked up): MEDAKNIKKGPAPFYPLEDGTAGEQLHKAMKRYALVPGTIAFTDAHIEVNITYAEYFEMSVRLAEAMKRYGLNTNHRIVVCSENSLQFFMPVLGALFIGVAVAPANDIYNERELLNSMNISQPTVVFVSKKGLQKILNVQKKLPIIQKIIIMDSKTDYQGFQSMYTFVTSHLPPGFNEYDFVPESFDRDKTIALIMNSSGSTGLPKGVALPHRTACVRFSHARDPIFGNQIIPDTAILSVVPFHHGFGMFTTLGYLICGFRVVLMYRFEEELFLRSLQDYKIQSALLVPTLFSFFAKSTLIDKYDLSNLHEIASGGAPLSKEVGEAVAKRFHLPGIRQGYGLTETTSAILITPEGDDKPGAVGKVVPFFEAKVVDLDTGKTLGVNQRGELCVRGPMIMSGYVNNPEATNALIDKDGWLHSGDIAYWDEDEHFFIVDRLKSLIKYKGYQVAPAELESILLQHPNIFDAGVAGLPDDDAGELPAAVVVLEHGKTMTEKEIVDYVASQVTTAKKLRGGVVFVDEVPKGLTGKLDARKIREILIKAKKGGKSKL
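Material: Luciferase/luciferin reagent mix; Doses: test compounds dosed from 2 mM stocks in 100% DMSO; Schedule: 10 min incubation after luciferase reagent addition, room temperature; Measured by: luminescence from luciferase reaction; Read-out: luminescence gain marking luciferase activators.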
FLuc inhib CS – inhibits firefly luciferase, flagging false hits in luciferase inhibition screens; AID 1006; inhibition, % at 10 µM; P08659; actives 1.5% (n = 200,000); ATPLite firefly luciferase biochemical luminescence, 10 min;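 active means inhibition above about 50% when tested at 10 µM, limit read from the data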
STAT3 act-2 – STAT3 activation, confirmation assay | AID 1267 | shares compounds with STAT3 act-1 | actives 64% (n = 1,200) | U3A STAT3-luciferase reporter, IL-6 potentiation, luminescence; U3A cells lack STAT1; 100 means same as IL-6 alone | potentiation (% of control), % at 5.7 µM;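 active means percent activation of the STAT3 luciferase reporter above a set limit taken from the earlier primary screen, cut at about 130% in these data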;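 further: 0% = background signal of medium plus substrate and 100% = median of IL-6 with DMSO wells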
NFkB act 2 – counter-screen for STAT3 activators: NF-kappaB activation | human cells, NF-kappaB reporter activation | actives 11% (n = 1,200) | activation (% of control), % at 5.7 µM | shares compounds with STAT3 act-1; in the data active means activation above about 120%;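 further: reporter induced by TNF-alpha stimulation; 100% = median of stimulated DMSO wells and 0% = no signal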
STAT1 act-2 – STAT1 activation in STAT3 activator counter-screen | shares compounds with STAT3 act-1 | NIH 3T3 STAT1-luciferase reporter, IFN-gamma, luminescence | activation (% of control), % at 5.7 µM | actives 13% (n = 1,200) | AID 1318;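 active means activation above the solvent-only control well mean plus 3 SD, set per screening run, cut at about 120% in these data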;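 further: 100% = IFN-gamma with DMSO median signal so 100% means no change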
Active calls of the source: *; x = not tested or not shown. Hits are enriched below; roughly 4.9% of the tested compounds scored in any of these assays.

SMILES | STAT3 inh | STAT1 inh | STAT3 act-1 | STAT1 act-1 | FLuc act counter | FLuc inhib CS | STAT3 act-2 | NFkB act 2 | STAT1 act-2
CCc1c(C)sc(NC(=O)c2ccco2)c1C(=O)N1CCOCC1 | -42 | -4 | 138* | 97 | 1 | -4 | 99 | 109 | 103
CN(C)C(=O)c1ccc(N/C=C(\C=O)c2nc3ccccc3o2)cc1 | -44 | 5 | 141* | 94 | 1 | -2 | 138* | 104 | 94
CCN(C(=S)Nc1cccnc1)c1cccc2ccccc12 | -34 | 4 | 137* | 97 | 1.1 | -8 | 128 | 101 | 92
Cc1ccc(-n2c(SCC(=O)N3Cc4ccccc4CC3C(=O)O)nnc2-c2cccnc2)c(C)c1 (stereo not given) | 4 | -1 | 93 | 100 | 1 | -2 | x | x | x
Cc1nc2ccccc2c(=O)n1N(c1ccccc1)c1ccccc1 | -3 | -2 | 110 | 100 | 1.1 | -8 | x | x | x
Cc1cc(C)n(/N=C/c2ccccc2O)c(=O)c1 | 13 | 5 | 91 | 94 | 1 | -2 | x | x | x
COc1ccc(C(=O)c2sc(Nc3ccccc3)c(C(=O)Nc3ccc(OC)c(OC)c3)c2N)cc1 | 23 | 6 | 81 | 94 | 1.1 | -6 | x | x | x
Cc1[nH]c2ccccc2c1C1(O)C(=O)N(C(C)C)c2ccccc21 (stereo not given) | -38 | 2 | 137* | 98 | 1 | -5 | 121 | 106 | 102
NC(=S)N/N=C/c1ccc(-c2ccc(Cl)c(Cl)c2)o1 | -103 | -2 | 191* | 102 | 1 | -1 | 145* | 109 | 111
Cc1cccc(NS(=O)(=O)c2cc(C(=O)OCC(=O)Nc3cc(C)on3)ccc2C)c1 | -47 | -2 | 147* | 102 | 1 | -4 | 132 | 91 | 99
CNC(=S)SCCOc1ccccc1C | 2 | 8 | 98 | 92 | 1 | -2 | x | x | x
CCOc1ccccc1C1CC(c2cccs2)=NN1S(C)(=O)=O (stereo not given) | -34 | 5 | 137* | 94 | 1 | -4 | 147* | 103 | 87
CCc1cc(CN2CCOCC2)c(NC(=O)c2ccccc2)s1 | -46 | -5 | 139* | 104 | 1 | 0 | 143* | 107 | 110
Nc1ccn(Cc2ccccc2)n1 | 6 | 1 | 98 | 98 | 1 | -4 | x | x | x
c1ccc(-c2noc(CN3CCN(c4ccccc4)CC3)n2)cc1 | 3 | 2 | 105 | 98 | 1.1 | -8 | x | x | x
N/C(=N\OC(=O)c1cccc(Br)c1)c1ccccc1 | -72 | -30 | 158* | 127 | 0.1 | 90* | 152* | 131* | 151*
Cn1c(=O)c(-c2cc(Br)ccc2N)nc2ccccc21 | -64 | 14 | 164* | 87 | 0.9 | 14 | 155* | 115 | 93
COc1cc(C(=O)N/N=C/C2CC=CCC2)cc(OC)c1OC (stereo not given) | -60 | -11 | 144* | 110 | 1 | -4 | 99 | 103 | 97
Cc1cc(C)n(-c2nc(-c3ccccc3)cs2)n1 | -44 | -14 | 137* | 107 | 0.9 | 10 | 120 | 121* | 122*
Nc1c(C(=O)c2ccc(Br)s2)oc2ccccc12 | -82 | -4 | 177* | 104 | 1 | 1 | 158* | 115 | 110
Cc1cc(NC(=O)Cc2cccs2)no1 | -47 | 1 | 143* | 99 | 1.1 | -7 | 131 | 108 | 100
CC(C)Cc1cc(C(=O)Nc2cc(C(F)(F)F)ccc2Cl)no1 | -42 | 3 | 143* | 98 | 1 | -3 | 125 | 97 | 96
CCOc1ccc(-c2nc3scc(-c4cccs4)c3c(=O)[nH]2)cc1 | 2 | -17 | 102 | 114 | 1 | -4 | x | x | x
O=C(c1ccccc1NS(=O)(=O)c1cccc2cccnc12)N1CCOCC1 | 8 | 3 | 98 | 99 | 1 | 0 | x | x | x
COC(=O)c1sccc1NC(=O)c1ccc(Cl)s1 | -48 | 1 | 143* | 98 | 1.1 | -8 | 176* | 121* | 108
SMILES | STAT3 inh | STAT1 inh | STAT3 act-1 | STAT1 act-1 | FLuc act counter | FLuc inhib CS | STAT3 act-2 | NFkB act 2 | STAT1 act-2
Cc1cccc(NC(=O)C2=C(O)c3ccccc3N(C)S2(=O)=O)c1 | -60 | 1 | 155* | 99 | 1 | 2 | 95 | 109 | 99
Cc1ccc(-c2[nH]n3c(=O)c4c(nc3c2C)CCCC4)cc1 | 1 | -15 | 102 | 114 | 1 | 4 | x | x | x
CC(=O)Nc1nc(-c2ccc3c(c2)CCN3S(C)(=O)=O)cs1 | 0 | -16 | 102 | 116 | 0.8 | 15 | x | x | x
CCOC(=O)C1=NN(c2ccc(OC)cc2)C(c2ccccc2)CC1=O (stereo not given) | -22 | 4 | 119 | 101 | 1 | -4 | x | x | x
Cc1ccc(Cl)cc1N1CCN(C(=O)Cc2c(C(=O)O)[nH]c3ccccc23)CC1 | -45 | 8 | 138* | 92 | 1 | -4 | 123 | 106 | 93
CC(C)C1N=C(c2ccc3c(c2)OCO3)CC(c2ccccc2O)N1 (stereo not given) | -37 | 12 | 138* | 89 | 1 | -2 | 126 | 108 | 90
COc1ccccc1-c1c(C(F)(F)F)oc2cc(OCC(=O)Nc3cc(C)ccc3C)ccc2c1=O | 5 | 9 | 93 | 92 | 1.1 | -5 | x | x | x
Cc1ccc(-n2nc(CN3CCOCC3)c(-c3ccccc3)c2N)cc1Cl | 7 | 1 | 98 | 99 | 1 | 2 | x | x | x
O=C(COC(=O)c1cc(=O)c2ccccc2o1)NC1CCCC1 | 4 | 3 | 101 | 97 | 1 | -2 | x | x | x
COc1ccccc1-c1nc(N)n[nH]1 | -44 | -5 | 146* | 103 | 1 | 1 | 125 | 101 | 100
Cc1ccc(NC(=O)c2ccc3ccccc3n2)cc1S(=O)(=O)N1CCOCC1 | 12 | -21 | 94 | 122 | 1 | 0 | x | x | x
Cc1ccc(CNc2ccc(S(=O)(=O)N3CCOCC3)cc2[N+](=O)[O-])cc1 | -15 | -3 | 108 | 103 | 1.1 | -8 | x | x | x
Cc1ccc2cccc(NC(=S)NC(=O)c3ccccc3)c2n1 | -68 | 12 | 169* | 89 | 1 | -3 | 170* | 111 | 95
